CXCR6 inh = CXCR6 receptor inhibitors, primary screen, cell-based, beta-arrestin, luminescence, CHO-K1 PathHunter, 1536-well; inhibition, % at 20 µM; 360,000 tested, 0.36% active; AID 602244, 2012; in the data active = inhibition above about 34%, passing the limit was not always enough;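 note: antagonist mode with CXCL16 agonist at 10 nM final; 0% = 10 nM CXCL16 with DMSO and 100% = unstimulated wells without agonist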
APJ ag = agonists of human apelin receptor APJ, primary screen, CHO-K1 cells, PathHunter beta-arrestin, luminescence; 0% DMSO wells, 100% apelin; activation, % at 20 µM; 330,000 tested, 0.11% active; AID 2520, 2010;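 active = activation more than six SD over the plate average, tested at 20 µM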;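 note: 0% = DMSO alone and 100% = apelin-13 at 10 nM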
Target sequence (P35414 whole entry, looked up): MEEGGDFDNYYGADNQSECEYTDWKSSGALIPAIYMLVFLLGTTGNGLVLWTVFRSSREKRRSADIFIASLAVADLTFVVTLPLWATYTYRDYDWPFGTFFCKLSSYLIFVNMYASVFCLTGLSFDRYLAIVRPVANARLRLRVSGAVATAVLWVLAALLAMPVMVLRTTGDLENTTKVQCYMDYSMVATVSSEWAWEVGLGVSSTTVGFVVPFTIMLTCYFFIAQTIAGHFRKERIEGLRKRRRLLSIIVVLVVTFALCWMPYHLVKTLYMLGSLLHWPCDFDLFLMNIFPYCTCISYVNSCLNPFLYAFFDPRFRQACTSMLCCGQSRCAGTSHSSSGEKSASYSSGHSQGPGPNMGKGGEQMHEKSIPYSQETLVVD
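Material: CHO-K1 APJ beta-arrestin complementation cell line; Input: cell density 1000 per well; Incubation: compound stimulation 90 min at 25 °C, detection 60 min; Signal: luminescence from split beta-galactosidase complementation, Galacton Star/Emerald II substrate; Controls: DMSO-only wells as negative, 10 nM Apelin-13 as positive control.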
EBI2 antag = EBI2 receptor antagonists, beta-arrestin recruitment, primary screen, cell-based, luminescence, 7a,25-OHC stimulation, uHTS; G-protein coupled receptor 183 (Homo sapiens), P32249; 7a,25-OHC stimulated; inhibition, % at 5 µM; 360,000 tested, 0.81% active; AID 651636, 2012; in the data active = inhibition above about 38%;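 note: enzyme fragment complementation signal reports receptor beta-arrestin coupling in cells; 0% = agonist plus DMSO wells and 100% = wells without agonist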
APJ antag = antagonists of human apelin receptor APJ, primary screen, CHO-K1 cells, beta-arrestin complementation, luminescence | AID 2521, 2010 | inhibition, % at 20 µM | 330,000 tested, 0.32% active;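 active = inhibition above about 40% at 20 µM, limit read from the data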;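 note: cells challenged with 10 nM apelin-13 agonist together with compound; plate controls were apelin-13 plus DMSO wells for no effect and DMSO wells lacking apelin-13 for full effect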
CCR6 antagonist = CCR6 receptor antagonists, primary screen, cell-based, CHO-K1, luminescence, beta-arrestin, uHTS. CHO-K1 CCR6 PathHunter beta-arrestin, CCL20-stimulated. 340,000 tested, 0.49% active. AID 493098, 2011. inhibition, % at 20 µM. C-C chemokine receptor type 6 (Homo sapiens), P51684;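 active = compounds whose inhibition of the agonist-driven luminescence signal at 20 µM reaches about 50%, limit read from the data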;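 note: cells stimulated with CCL20 at 14 nM final; plate controls were DMSO with CCL20 for no effect and DMSO without agonist for full effect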
EBI2 antag conf = EBI2 antagonist hit retest, beta-arrestin, confirmation, cell-based, single concentration, luminescence, 7a,25-OHC stimulation; AID 651997, 2013; inhibition, % at 5 µM; shares compounds with EBI2 antag; 2,400 tested, 29% active; 7a,25-OHC antagonism;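 active = inhibition of at least 50%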
EBI2 ag = EBI2 agonist activity of antagonist hits, confirmation, counter-screen for EBI2 antagonist project, cell-based, single concentration, agonist mode, luminescence; activation, % at 5 µM; shares compounds with EBI2 antag; EBI2-expressing cells, 60 min; 0% vehicle, 100% 7α,25-dihydroxycholesterol control; 2,400 tested, under 10 active;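 active = activation of at least 50%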
bGal cs = E. coli beta-galactosidase enzyme inhibition, confirmation, counter-screen for EBI2 antagonist project, biochemical, luminescence, single concentration; shares compounds with EBI2 antag; purified beta-galactosidase, luminescent Galacton Star, 15 min; inhibition, % at 5 µM; 2,400 tested, 1% active;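 active = replicate-average signal at least 3 plate SD below neutral wells, shown as high inhibition, flagging enzyme-inhibiting false positives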;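 note: 0% = DMSO wells with enzyme and 100% = wells lacking enzyme; higher means stronger loss of beta-gal luminescence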
Numbers without * were called inactive; / = no result shown. Rows were chosen to be rich in hits. Some 1.5% of all compounds tested hit in one or more screens of this group.

SMILES	CXCR6 inh	APJ ag	EBI2 antag	APJ antag	CCR6 antagonist	EBI2 antag conf	EBI2 ag	bGal cs
Cc1cc(C(=O)CSc2nc(N)cc(=O)[nH]2)c(C)n1CC1CCCO1 (centres undefined)	-0.1	-8.1	3.3	2.6	2.3	/	/	/
CCOc1ccc(NC(=S)Nc2cccc3cnccc23)cc1	-7.6	1.0	65.6*	-56.1	9.4	25.0	1.5	6.8
CCOc1ccc(CCNC(=O)COC(=O)c2ccc3c(c2)OCCO3)cc1OCC	-4.1	-6.0	0.5	0.7	14.5	/	/	/
COc1ccc(NC(=O)c2ccc(C(=O)c3cc(OC)ccc3OC)cc2)cc1	-4.6	-3.1	48.1*	2.0	6.4	6.0	0.5	6.0
CCCCCCSc1ccc(-c2nc3ccc(C)cn3c2NCCCC)cc1OC	19.7	/	63.4*	/	/	63.0*	-1.9	-20.5
CN(C)c1ccc(C=C2SC(=S)NC2=O)cc1	16.7	/	3.3	/	43.0	/	/	/
O=C(Nc1ccc2c(c1)OCCO2)C(c1ccnc2ccccc12)N1CCN(C/C=C/c2ccccc2)CC1 (centres undefined)	-4.2	/	49.6*	/	/	41.6	-0.2	-1.2
Cc1ccc(C(=O)NNC(=O)CSc2nnc(-c3ccccc3)n2Cc2ccccc2)cc1	6.3	-2.9	96.0*	11.3	-1.1	88.7*	0.2	3.8
Cc1ccc(Cn2c(SCC(=O)N3CC(=O)Nc4ccccc43)nc3ccccc3c2=O)cc1	7.9	0.7	12.8	-6.0	-3.8	/	/	/
COc1cc(/C=C2/C(=O)NN(c3ccccc3)C2=O)cc(Br)c1O	32.3	-5.8	1.2	34.4	39.6	/	/	/
O=C(N/N=C/C1CC2CCC1C2)c1c[nH]c2ccccc12 (centres undefined)	-2.0	0.9	-4.9	-2.0	7.2	/	/	/
COCCCNC(CC(=O)Nc1cc(C)cc(C)c1)C(=O)O (centres undefined)	3.4	-2.5	-11.4	9.0	0.1	/	/	/
CC(C(=O)NCCCc1ccccc1)n1cccc1C(=O)c1ccccc1 (centres undefined)	6.8	-5.4	24.2	13.5	20.1	/	/	/
COc1ccc(CCNC(=O)/C=C/c2cc(OC)c(OC)c(OC)c2)cc1OC	-1.8	-2.8	37.5*	8.1	8.2	18.0	1.0	10.9
CCCc1nn(-c2ccccc2)c2c1C(c1cccs1)C(C#N)=C(N)O2 (centres undefined)	-3.0	1.8	53.5*	0.6	-2.3	59.8*	-1.2	-3.9
CC(NC(=O)C1CCN(C(=O)Nc2ccccc2)CC1)c1ccc(Cl)cc1 (centres undefined)	-4.2	-1.3	46.0*	2.7	4.8	32.1	2.2	1.6
CCCCn1nnnc1C1(C)CCC(=O)N1CCc1ccccc1F (centres undefined)	0.3	/	-5.8	/	/	/	/	/
Nc1nnc(SCC(=O)OCC(=O)c2ccccc2)s1	-2.5	-1.9	2.6	-5.7	-1.9	/	/	/
CCOc1ccc(NC(=O)CSc2ccc3nnc(-c4ccccn4)n3n2)cc1	-2.1	-6.6	-5.1	17.3	7.2	/	/	/
CC(=O)N(C)c1ccc(NC(=S)Nc2ccc(C(C)C)cc2)cc1	1.1	-3.1	51.5*	11.5	19.7	14.7	0.8	5.7
CC(NC(=O)CCCOc1ccc(Cl)cc1)c1ccccc1 (centres undefined)	-10.1	4.7	44.2*	-0.3	5.0	9.7	-0.8	-11.3
CC(C)Sc1ccc(C(=O)Nc2ccc(F)cc2F)cn1	7.9	-1.0	45.2*	-7.6	13.1	20.4	0.2	12.1

Compound activity (PubChem BioAssay)
